# Measured values taken from ChEMBL document CHEMBL1158465, “Novel small molecule bradykinin B2 receptor antagonists” (J Med Chem, 2009).
# Experiments:
# B2 bradykinin receptor [1] = biological target: T1, B2 bradykinin receptor (Homo sapiens, UniProt P30411); experiment: Displacement of [3H]bradykinin from human recombinant B2 receptor expressed in HEK293 cells; format: cell-based
# T1 sequence (P30411 whole entry): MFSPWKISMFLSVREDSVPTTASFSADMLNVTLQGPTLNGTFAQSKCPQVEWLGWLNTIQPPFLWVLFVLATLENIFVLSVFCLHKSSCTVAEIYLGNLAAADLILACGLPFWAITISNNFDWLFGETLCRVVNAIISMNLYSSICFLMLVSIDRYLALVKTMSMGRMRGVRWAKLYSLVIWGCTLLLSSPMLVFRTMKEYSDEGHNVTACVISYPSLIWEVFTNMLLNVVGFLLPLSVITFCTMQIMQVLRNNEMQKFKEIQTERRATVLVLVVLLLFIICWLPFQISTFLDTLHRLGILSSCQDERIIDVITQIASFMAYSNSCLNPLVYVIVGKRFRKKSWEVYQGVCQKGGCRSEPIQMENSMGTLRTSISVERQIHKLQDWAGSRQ
# B2 bradykinin receptor [2] = biological target: T1, B2 bradykinin receptor; experiment: Antagonist activity at B2 receptor in human HF15 cells assessed as inhibition of bradykinin-induced calcium mobilization; format: functional, cell-based
# [3] = Metabolic stability in human liver microsomes at 1 uM by HPLC; format: ADME, Microsome; conditions: read-out: Stability
# In short: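 Test compound was incubated with liver microsomes for 30 min. Stability is expressed as the percentage of parent compound remaining at the end of incubation.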
# Cytochrome P450 3A4 = Cytochrome P450 3A4 (Homo sapiens, UniProt P08684); experiment: Inhibition of human CYP3A4 by microtiter plate assay; format: ADME
# Sequence of Cytochrome P450 3A4 (P08684 whole entry): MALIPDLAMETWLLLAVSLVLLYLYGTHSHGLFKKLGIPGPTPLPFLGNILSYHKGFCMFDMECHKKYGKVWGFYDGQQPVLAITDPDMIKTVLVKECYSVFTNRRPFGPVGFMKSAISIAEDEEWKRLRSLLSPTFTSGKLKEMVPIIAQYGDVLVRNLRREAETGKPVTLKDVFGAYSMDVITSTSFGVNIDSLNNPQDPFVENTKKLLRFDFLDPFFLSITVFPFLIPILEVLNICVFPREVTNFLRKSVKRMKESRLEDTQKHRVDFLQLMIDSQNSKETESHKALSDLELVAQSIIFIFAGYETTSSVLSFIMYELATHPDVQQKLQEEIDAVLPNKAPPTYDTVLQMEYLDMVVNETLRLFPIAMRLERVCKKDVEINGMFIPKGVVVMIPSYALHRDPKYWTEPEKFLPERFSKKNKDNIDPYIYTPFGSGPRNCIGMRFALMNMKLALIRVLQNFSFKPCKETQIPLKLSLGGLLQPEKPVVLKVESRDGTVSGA
# Cytochrome P450 2C19 = Cytochrome P450 2C19 (Homo sapiens, UniProt P33261); experiment: Inhibition of human CYP2C19 by microtiter plate assay; format: ADME
# Sequence of Cytochrome P450 2C19 (P33261 whole entry): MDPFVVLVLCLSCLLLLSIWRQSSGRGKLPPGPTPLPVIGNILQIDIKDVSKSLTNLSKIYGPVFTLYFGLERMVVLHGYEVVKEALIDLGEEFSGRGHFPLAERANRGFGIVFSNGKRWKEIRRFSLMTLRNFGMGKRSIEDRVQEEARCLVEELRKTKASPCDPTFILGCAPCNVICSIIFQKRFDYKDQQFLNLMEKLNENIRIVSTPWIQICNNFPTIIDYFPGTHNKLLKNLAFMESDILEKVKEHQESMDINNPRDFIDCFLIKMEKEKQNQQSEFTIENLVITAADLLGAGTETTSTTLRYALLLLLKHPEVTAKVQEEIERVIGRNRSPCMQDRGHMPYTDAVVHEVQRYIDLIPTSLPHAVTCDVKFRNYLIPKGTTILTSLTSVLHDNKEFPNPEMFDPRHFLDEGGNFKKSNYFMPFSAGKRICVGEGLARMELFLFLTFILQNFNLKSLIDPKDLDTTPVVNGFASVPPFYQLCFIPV
# [4] = Terminal half life in Wistar rat at 1 mg/kg, iv or 1 mg/kg, po; format: ADME, organism-based; conditions: in vivo, read-out: beta t1/2
# [5] = Clearance in Wistar rat at 1 mg/kg, iv or 1 mg/kg, po; format: ADME, organism-based; conditions: in vivo
# [6] = Oral bioavailability in Wistar rat at 1 mg/kg; format: ADME, organism-based; conditions: in vivo
# B2 bradykinin receptor [7] = biological target: T1, B2 bradykinin receptor; experiment: Displacement of [3H]bradykinin from wild-type B2 receptor
# In short: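 Specific binding of [³H]-BK to recombinant human B₂ receptor expressed in HEK293 cells. Displacement by test compound is reported as IC₅₀. Values are the numerical average of at least two experiments.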
# [8] = Displacement of [3H]bradykinin from B2 receptor N107A mutant
# B2 bradykinin receptor [9] = biological target: T2, B2 bradykinin receptor (Cavia porcellus, UniProt O70526); experiment: Displacement of [3H]bradykinin from guinea pig B2 receptor
# T2 sequence (O70526 whole entry): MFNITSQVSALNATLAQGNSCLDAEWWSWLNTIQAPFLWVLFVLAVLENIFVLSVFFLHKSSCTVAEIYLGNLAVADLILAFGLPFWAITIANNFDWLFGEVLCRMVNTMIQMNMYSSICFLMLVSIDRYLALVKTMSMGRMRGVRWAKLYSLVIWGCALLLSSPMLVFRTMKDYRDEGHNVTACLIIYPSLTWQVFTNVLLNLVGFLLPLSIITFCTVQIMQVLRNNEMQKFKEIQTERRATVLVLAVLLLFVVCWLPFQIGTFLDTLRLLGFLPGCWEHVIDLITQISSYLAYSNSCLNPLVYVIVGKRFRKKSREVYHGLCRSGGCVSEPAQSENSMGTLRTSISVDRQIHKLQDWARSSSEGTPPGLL
# [10] = Aqueous solubility of the compound; format: physicochemical; conditions: aqueous solution
SMILES,IC50 (B2 bradykinin receptor [1]),IC50 (B2 bradykinin receptor [2]),also measured
Cc1cc(-c2ccnn2C)c2cccc(OCc3c(Cl)cncc3Cn3ccccc3=O)c2n1,5.1 nM,3.6 nM,
Cc1cc(-c2ncsc2Cl)c2cccc(OCc3c(C)ccnc3Cn3cccc(C(F)(F)F)c3=O)c2n1,10 nM,1.3 nM,remaining at 1 µM [3]: 34%; IC50 (Cytochrome P450 3A4): 300 nM; IC50 (Cytochrome P450 2C19): 300 nM
Cc1cc(-c2scnc2Cl)c2cccc(OCc3c(Cl)cncc3Cl)c2n1,980 nM,2500 nM,
Cc1cc(-c2cc[nH]n2)c2cccc(OCc3c(Cl)cncc3Cl)c2n1,310 nM,350 nM,
CC(=O)OCc1cncc(Cl)c1C(=O)c1cccc2c(-c3ccnn3C)cc(C)nc12,6 nM,260 nM,
Cc1cc(-c2cncn2C)c2cccc(OCc3c(Cl)cncc3Cl)c2n1,4400 nM,,
Cc1cc(-c2n[nH]cc2C)c2cccc(OCc3c(Cl)cncc3Cl)c2n1,110 nM,390 nM,remaining at 1 µM [3]: 19%
Cc1cc(-c2ccnn2C)c2cccc(OCc3c(C)ccnc3Cn3cccc(C(F)(F)F)c3=O)c2n1,8.8 nM,0.54 nM,remaining at 1 µM [3]: 45%; IC50 (Cytochrome P450 3A4): > 5000 nM; IC50 (Cytochrome P450 2C19): > 5000 nM
Cc1cc(-n2ccnc2C)c2cccc(OCc3c(Cl)cncc3Cl)c2n1,200 nM,1300 nM,
Cc1cc(-c2nscc2C)c2cccc(OCc3c(Cl)cncc3Cl)c2n1,20 nM,70 nM,
Cc1cc(-c2[nH]ncc2C)c2cccc(OCc3c(C)ccnc3Cn3cccc(C(F)(F)F)c3=O)c2n1,8.7 nM,1.1 nM,remaining at 1 µM [3]: 21%; half-life [4]: 1.12 h; clearance [5]: 21 mL/min/kg; IC50 (Cytochrome P450 3A4): 3800 nM; IC50 (Cytochrome P450 2C19): > 5000 nM; bioavailability [6]: > 17%
Cc1cc(-c2ncsc2C)c2cccc(OCc3c(Cl)cncc3Cl)c2n1,64 nM,400 nM,
Cc1cc(-c2ccnn2C)c2cccc(OCc3c(Cl)cncc3Sc3nccs3)c2n1,50 nM,29 nM,IC50 (B2 bradykinin receptor [7]): 470 nM; IC50 [8]: 2300 nM
Cc1cc(-c2cscn2)c2cccc(OCc3c(Cl)cncc3Cl)c2n1,80 nM,300 nM,
Cc1cc(-c2nncn2C)c2cccc(OCc3c(Cl)cncc3Cl)c2n1,7100 nM,,
Cc1cc(-c2ccnn2C)c2cccc(OCc3c(Cl)cncc3CCC(=O)N(C)C)c2n1,36 nM,73 nM,
Cc1cc(-c2ccnn2C)c2cccc(OCc3c(Cl)cncc3SCC(=O)N(C)C)c2n1,7.5 nM,24 nM,
Cc1cc(-c2ccnn2C)c2cccc(OCc3c(Cl)cncc3COC(=O)N(C)C)c2n1,8.3 nM,12 nM,
Cc1ccc2cccc(OCc3c(Cl)ccc(N(C)C(=O)CNC(=O)/C=C/c4ccc(C(F)(F)F)cc4)c3C#N)c2n1,,,IC50 (B2 bradykinin receptor [9]): 0.3 nM
Cc1cc(-c2ncnn2C)c2cccc(OCc3c(Cl)cncc3Cl)c2n1,68 nM,2400 nM,
Cc1cc(-c2csnc2C)c2cccc(OCc3c(Cl)cncc3Cl)c2n1,200 nM,330 nM,
Cc1cc(-c2nccs2)c2cccc(OCc3c(Cl)cncc3Cl)c2n1,420 nM,480 nM,
Cc1cc(-n2ccnc2)c2cccc(OCc3c(Cl)cncc3Cl)c2n1,580 nM,2500 nM,solubility [10]: > 50 µM
Cc1cc(-c2ccnn2C)c2cccc(OCc3ccncc3Cl)c2n1,517 nM,1600 nM,
Cc1cc(-c2cn[nH]c2C)c2cccc(OCc3c(Cl)cncc3Cl)c2n1,3600 nM,6300 nM,
Cc1ccc2cccc(OCc3c(Cl)cccc3Cl)c2n1,,,solubility [10]: < 1 µM
Cc1cc(-c2ccnn2C)c2cccc(OCc3c(Cl)cncc3CCC(N)=O)c2n1,33 nM,190 nM,
Cc1cc(-c2scnc2C)c2cccc(OCc3c(Cl)cncc3Cl)c2n1,110 nM,67 nM,
Cc1cc(C)c2cccc(OCc3c(Cl)ccc(S(=O)(=O)N4CCC[C@H]4C(=O)CCCNC(=O)c4ccc(C(=N)N)cc4)c3Cl)c2n1,0.67 nM,,
Cc1cc(-c2ccnn2C)c2cccc(OCc3c(Cl)cncc3CNC(=O)N(C)C)c2n1,6.6 nM,2.8 nM,

# Now from value to compound, other results behind:
IC50 (B2 bradykinin receptor [1]),IC50 (B2 bradykinin receptor [2]),SMILES,also measured
6.5 nM,91 nM,Cc1cc(-c2ccnn2C)c2cccc(OCc3c(Cl)cncc3OCC(=O)N(C)C)c2n1,
50 nM,180 nM,Cc1cc(-c2ccnn2C)c2cccc(OCc3c(Cl)cncc3Cl)c2n1,remaining at 1 µM [3]: 7%
5300 nM,,Cc1ccc2cccc(OCc3c(Cl)cncc3Cl)c2n1,
135 nM,420 nM,Cc1cc(-c2cncs2)c2cccc(OCc3c(Cl)cncc3Cl)c2n1,
5.4 nM,3.8 nM,Cc1cc(-c2ccnn2C)c2cccc(OCc3c(C)ccnc3CNC(=O)C(C)C)c2n1,remaining at 1 µM [3]: 13%; IC50 (Cytochrome P450 3A4): 3100 nM; IC50 (Cytochrome P450 2C19): > 5000 nM
430 nM,3800 nM,Cc1cc(-c2conc2C)c2cccc(OCc3c(Cl)cncc3Cl)c2n1,
210 nM,730 nM,Cc1cc(-c2ncsc2Cl)c2cccc(OCc3c(Cl)cncc3Cl)c2n1,remaining at 1 µM [3]: 35%
32 nM,920 nM,Cc1cc(-n2cccn2)c2cccc(OCc3c(Cl)cncc3Cl)c2n1,
18 nM,43 nM,Cc1cc(-c2ccnn2C)c2cccc(OCc3c(Cl)cncc3Sc3nccn3C)c2n1,
6050 nM,> 5000 nM,Cc1cc(-c2ocnc2C)c2cccc(OCc3c(Cl)cncc3Cl)c2n1,
140 nM,260 nM,Cc1cc(-c2ccnn2C)c2cccc(OCc3c(Cl)cncc3COc3ccccn3)c2n1,
37 nM,76 nM,Cc1cc(-c2ccnn2C)c2cccc(OCc3c(Cl)cncc3[S+]([O-])CC(=O)N(C)C)c2n1 (configuration not stated),
12 nM,24 nM,CC(=O)NCc1cncc(Cl)c1COc1cccc2c(-c3ccnn3C)cc(C)nc12,
0.05 nM,,Cc1cc(C)c2cccc(OCc3c(Cl)ccc(S(=O)(=O)NC4(C(=O)N5CCN(C(=O)[C@@H](N)CCC[N+](C)(C)C)CC5)CCOCC4)c3Cl)c2n1 [FASITIBANT CHLORIDE],
4 nM,1.4 nM,Cc1cc(-c2ccnn2C)c2cccc(OCc3c(Cl)cncc3Cn3cccc(C(F)(F)F)c3=O)c2n1,
90 nM,760 nM,Cc1cc(-c2nccn2C)c2cccc(OCc3c(Cl)cncc3Cl)c2n1,
200 nM,3400 nM,Cc1cc(-c2ncc(C)n2C)c2cccc(OCc3c(Cl)cncc3Cl)c2n1,
10 nM,1.8 nM,Cc1cc(-c2ccnn2C)c2cccc(OCc3c(C)ccnc3CNC(=O)C3CCCCC3)c2n1,remaining at 1 µM [3]: 17%; IC50 (Cytochrome P450 3A4): 2500 nM; IC50 (Cytochrome P450 2C19): 1600 nM
7.8 nM,2.3 nM,Cc1cc(-c2ccnn2C)c2cccc(OCc3c(Cl)cncc3CNC(=O)C(C)C)c2n1,
14 nM,110 nM,Cc1cc(-c2ccnn2C)c2cccc(OCc3c(Cl)cncc3CNS(C)(=O)=O)c2n1,
